Assay results reported in ChEMBL document CHEMBL1221223, “Identification of a chemical probe for NAADP by virtual screening” (Nat Chem Biol, 2009).
Activity calls are given as the source filed them. No cut-off for these calls is given here.

Experiments:
[1] = Displacement of [32P]NAADP from NAADP receptor in sea urchin egg homogenate preincubated 10 mins before [32P]NAADP addition; type: tissue-based, Lytechinus pictus
Outline: (§1)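 Sea urchin egg homogenate in intracellular-like buffer. Compound in DMSO (final 1% v/v) pre-incubated 10 min at 25°C, then [32P]NAADP added to 0.3 nM. Incubated 30 min, then binding assessed by filtration; concentration range used for displacement curves.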

[2] = (§2) Antagonistic activity at NAADP receptor in sea urchin egg homogenate assessed as inhibition of NAADP-mediated Ca2+ release using Fluo-3 staining based fluorimetric assay relative to control; type: functional, tissue-based, Lytechinus pictus
[3] = tested on: Lytechinus pictus; test: as §2; type: functional, tissue-based
[4] = species on record: Mus musculus; test: Binding affinity to NAADP receptor in CD1 mouse pancreatic beta cells assessed as fluorescent labeling of receptor at 60 nM after 30 mins by confocal microscopy
Outline: (§3)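 Mouse pancreatic beta cells imaged by confocal microscopy, compound excited at 355 nm with emission 415±30 nm. LysoTracker Red (50 nM, 20-40 min; excitation 568 nm, emission >590 nm) used as comparison. Pretreatment with bafilomycin A1 (3 μM, 15 min) or NAADP-acetoxymethyl ester (60 nM, 30 min).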

[5] = tested on: Lytechinus pictus; test: Displacement of [32P]NAADP from NAADP receptor in sea urchin egg homogenate after 5 days; type: tissue-based
Outline: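 Homogenate pre-incubated 10 min with compound (10 μM) or NAADP (10 nM), then [32P]NAADP added. Samples filtered at time points up to 5 days; dissociation read as recovery of [32P]NAADP binding (100% ≈ 1,500 cpm).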

[6] = tested on: Pancreatic islet; test: (§4) Inhibition of glucose-induced Ca2+ increase in CD1 mouse pancreatic islets preincubated for 30 mins before glucose challenge; type: functional, cell-based
Outline: (§5)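 Acutely isolated mouse islets loaded with fura-PE3 AM and held in 3 mM glucose. Compound pre-incubated 30 min, then 15 mM glucose added. First peak, oscillation amplitude and plateau measured; concentration-inhibition curve gives IC50.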

[7] = as §4; type: functional, cell-based; details: CD1, Pancreatic islet; outline: as §5
[8] = tested on: Lytechinus pictus; test: Noncompetitive inhibition of NAADP receptor in sea urchin egg homogenate assessed as inhibition of NAADP induced Ca2+ release using Fluo-3 staining based fluorimetric assay; type: tissue-based
[9] = tested on: Lytechinus pictus; test: Antagonistic activity at NAADP receptor in intact sea urchin eggs assessed as Inhibition of NAADP mediated Ca2+ increase at 100 uM using Oregon Green 488-BAPTA Dextran staining based by laser scanning confocal microscopy; type: functional
Outline: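 Intact Lytechinus pictus eggs on polylysine-coated coverslips in artificial seawater containing compound. Eggs microinjected with Oregon Green 488 BAPTA Dextran (10 μM). NAADP (100 μM in pipette) pressure-microinjected to 1% egg volume, delivering ~1 μM. Imaged by laser-scanning confocal microscopy, 488 nm excitation, emission 530±15 nm band-pass or 510 nm long-pass.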

[10] = tested on: Lytechinus pictus; test: Inhibition of IP3-induced Ca2+ release in sea urchin Egg homogenate at 100 uM using Fluo-3 staining based fluorimetric assay relative to control; values are per cent of control
[11] = tested on: Lytechinus pictus; test: Inhibition of cyclic ADP-ribose-induced Ca2+ release in sea urchin Egg homogenate at 100 uM using Fluo-3 staining based fluorimetric assay relative to control; values are per cent of control
[12] = Displacement of [32P]NAADP from Egg-binding protein in sea urchin egg homogenate at 6 uM after 10 mins; type: tissue-based, Lytechinus pictus; outline: as §1
[13] = species on record: Mus musculus; test: Inhibition of L-type calcium channel in CD1 mouse pancreatic islets at 100 uM in presence of glucose diazoxide and KCl
Outline: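 Mouse islets in glucose (10 mM) and diazoxide (100 μM), depolarized with KCl (45 mM) with or without compound (100 μM). Ca2+ transient monitored with fura-PE3.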

[14] = species on record: Mus musculus; test: Binding affinity to NAADP receptor in CD1 mouse pancreatic beta cells assessed as fluorescent labeling of receptor at 60 nM after 30 mins in presence of V-type proton pump inhibitor bafilomycin A1 by confocal microscopy; outline: as §3
[15] = species on record: Mus musculus; test: Antagonistic activity at NAADP receptor in CD1 mouse pancreatic beta cells assessed as inhibition of NAADP-mediated Ca2+ increase at 125 uM by patch clamp method; type: functional
Outline: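 Mouse pancreatic beta cells voltage-clamped with a patch pipette; NAADP delivered through the pipette (50 nM in text, 100 nM in legend). Compound pre-incubated in the bathing solution. Ca2+ increases read as Ca2+-dependent current traces, compared with and without compound in the bath.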

[16] = tested on: Lytechinus pictus; test: Antagonistic activity at NAADP receptor in sea urchin egg homogenate assessed as inhibition of NAADP-mediated Ca2+ release at 100 uM using Fluo-3 staining based fluorimetric assay relative to control; values are per cent of control
[17] = tested on: Pancreatic islet; test: Inhibition of glucose induced mitochondrial metabolism in CD1 mouse pancreatic islets assessed as NADH and NADPH levels by fluorescence method; type: functional, cell-based
Outline: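 Mouse islets pre-incubated 60 min at 37°C in 3 mM glucose. NAD(P)H fluorescence (360 nm excitation, >470 nm emission) expressed as percent of basal values within the same islet.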

Compound	inhibition [3]	also measured
COc1ccc([C@H]2N[C@H](C(=O)O)Cc3c2[nH]c2ccccc32)cc1CN1CCN(c2ccccc2F)CC1	–	IC50 [1]: 0.0004 µM; IC50 [2]: 0.006 µM
COc1ccc2[nH]c(C(=O)O)c(CCNC(=O)CO/N=C3/C=C[C@@]4(C)C(=C3)CC[C@@H]3[C@H]4CC[C@]4(C)[C@H]3CC[C@]4(C)O)c2c1	Toxic	–
CC(C)N(CCCNC(=O)c1ccc2c(c1)N(Cc1c(F)cccc1Cl)C(=O)CS2)Cc1ccccc1	Active	–
C[C@@H]1CCc2c(sc(NC(=O)CN3CCN(S(=O)(=O)c4ccc5c(c4)OCCO5)CC3)c2C#N)C1	inactive	–
CCn1c2ccccc2c2cc(NC(=O)CN3CCN(S(=O)(=O)c4cc(Cl)ccc4Cl)CC3)ccc21	inactive	–
Cc1ccc(-n2c(SCC(=O)N/N=C\c3cccc(Oc4ccccc4)c3)nnc2-c2ccc(Cl)cc2)cc1	inactive	–
COc1ccc([C@@H]2N[C@H](C(=O)O)Cc3c2[nH]c2ccccc32)cc1CN1CCN(c2ccccc2F)CC1	–	IC50 [1]: 15 µM; IC50 [2]: 0.8 µM
COc1ccccc1N(C)S(=O)(=O)c1ccc(C(=O)Nc2ccc(N(c3ccccc3)C(C)C)cc2)cc1	Active	–
CC(C)(c1ccccc1)c1ccc(OC[C@@H](O)CN[C@H](Cc2ccccc2)c2nc(-c3ccccc3)no2)cc1	inactive	–
COc1cc2c(cc1OC)-c1cc(NCCN3CCN(C(=O)c4ccc(F)cc4)CC3)nc(=O)n1CC2	inactive	–
NC(=O)c1c(NC(=O)CN2CCN(S(=O)(=O)c3ccc4c(c3)OCCO4)CC2)sc2c1CCCC2	inactive	–
CCC(=O)N1N=C(c2ccc(C3=NN(C(=O)CC)[C@H](c4cccc(OC)c4OC)C3)cc2)C[C@H]1c1cccc(OC)c1OC	Insoluble	–
CN1C(=O)/C(=C/c2ccccc2F)Sc2ccc(C(=O)N3CCN(Cc4ccc5c(c4)OCO5)CC3)cc21	inactive	–
CCN(CC)CCOC(=O)c1ccc(NC(=O)c2cc(-c3cccc4ccccc34)nc3ccccc23)cc1	inactive	–
C=C1NN(c2nc(-c3cccc([N+](=O)[O-])c3)cs2)C(=O)/C1=N/Nc1ccc(Cl)cc1C(=O)c1ccccc1	Insoluble	–
Cc1ccc(-c2cc(C(=O)NCC(C)(C)CNC(=O)c3cc(-c4ccc(C)o4)nc4ccccc34)c3ccccc3n2)o1	inactive	–
O=C(COc1ccccc1-c1ccccc1)N1CCN(S(=O)(=O)c2ccc3c(c2)OCCO3)CC1	inactive	–
COc1ccc(C2N[C@H](C(=O)O)Cc3c2[nH]c2ccccc32)cc1CN1CCN(c2ccccc2F)CC1 (some centres not stated)	–	Activity [4]: Active; inhibition [5]: Active; inhibition [6]: Dose-dependent effect; IC50 [7]: 3 µM; inhibition [8]: Active; inhibition [9]: Active; IC50 [2]: 2 µM; level, % of control [10]: 87%; level, % of control [11]: 101%; Ki [12]: 6 µM; inhibition [13]: inactive; Activity [14]: Active; inhibition [15]: Active; residual activity [16]: 5.4%; inhibition [17]: inactive
CCN1C(=O)c2ccccc2[C@H]1Nc1ccc(C(=O)N2CCN(C/C=C/c3ccccc3)CC2)cc1	inactive	–
O=C(COC(=O)c1cccc(Oc2ccccc2)c1)COC(=O)c1cccc(Oc2ccccc2)c1	inactive	–
CN1C(=O)/C(=C/c2ccccc2Cl)Sc2ccc(C(=O)N3CCN(Cc4ccc5c(c4)OCO5)CC3)cc21	inactive	–
COc1ccc(C(=O)OCC(=O)c2ccc3c(c2)-c2ccccc2C3)cc1S(=O)(=O)N1CCCc2ccccc21	Active	–
COc1ccc(S(=O)(=O)N2CCN([C@H](C)C(=O)Nc3ccccc3-c3ccccc3)CC2)cc1	inactive	–
FC(F)(F)c1cccc(N2CCN(Cn3nc(COc4ccccc4)n(-c4ccccc4)c3=S)CC2)c1	Toxic	–
CS(=O)(=O)N(Cc1ccccc1)c1ccc(C(=O)N/N=C/c2cccc(Oc3ccccc3)c2)cc1	inactive	–
CCn1c2ccccc2c2cc(NC(=O)CN3CCN(S(=O)(=O)c4ccc(OC)cc4)CC3)ccc21	inactive	–
